Experimental findings from PubChem BioAssay AID493160 (Sanford-Burnham Center for Chemical Genomics, 2011) are described below.

Structures are written as SMILES. In all, about 340,000 compounds went through this assay and about 540 (0.16%) were called active. What follows is part of a selection rich in actives, with near analogues and random picks from the rest. Unmarked numbers belong to inactive results.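 The calls were made as follows: active = inhibition above about 35% when tested at 20 µM (limit read from the data); inactive = the rest.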

The target of the test is Hexokinase HKDC1 (Homo sapiens) (UniProt Q2TB90). As to the kind of experiment: blockers of human HKDC1 enzyme activity – biochemical, fluorescence, uHTS, primary screen (AID 493160).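 Also: plate controls were DMSO wells with enzyme for no effect and DMSO wells lacking enzyme for full effect.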 The note with it: recombinant HKDC1, G6PDH/diaphorase resazurin coupled fluorescence; at 20 µM; active compounds read high. In a few lines: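 Material: recombinant HKDC1 hexokinase; Amount: HKDC1 at 5 µg/mL; Medium: Tris pH 8.0 buffer with MgCl2, Tween-20, BSA, BME; Schedule: 90 min reaction incubation at room temperature, dark; Technique: coupled resazurin fluorescence, excitation 525 nm, emission 613 nm.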
Hexokinase HKDC1 (Homo sapiens), sequence (Q2TB90 whole entry, looked up): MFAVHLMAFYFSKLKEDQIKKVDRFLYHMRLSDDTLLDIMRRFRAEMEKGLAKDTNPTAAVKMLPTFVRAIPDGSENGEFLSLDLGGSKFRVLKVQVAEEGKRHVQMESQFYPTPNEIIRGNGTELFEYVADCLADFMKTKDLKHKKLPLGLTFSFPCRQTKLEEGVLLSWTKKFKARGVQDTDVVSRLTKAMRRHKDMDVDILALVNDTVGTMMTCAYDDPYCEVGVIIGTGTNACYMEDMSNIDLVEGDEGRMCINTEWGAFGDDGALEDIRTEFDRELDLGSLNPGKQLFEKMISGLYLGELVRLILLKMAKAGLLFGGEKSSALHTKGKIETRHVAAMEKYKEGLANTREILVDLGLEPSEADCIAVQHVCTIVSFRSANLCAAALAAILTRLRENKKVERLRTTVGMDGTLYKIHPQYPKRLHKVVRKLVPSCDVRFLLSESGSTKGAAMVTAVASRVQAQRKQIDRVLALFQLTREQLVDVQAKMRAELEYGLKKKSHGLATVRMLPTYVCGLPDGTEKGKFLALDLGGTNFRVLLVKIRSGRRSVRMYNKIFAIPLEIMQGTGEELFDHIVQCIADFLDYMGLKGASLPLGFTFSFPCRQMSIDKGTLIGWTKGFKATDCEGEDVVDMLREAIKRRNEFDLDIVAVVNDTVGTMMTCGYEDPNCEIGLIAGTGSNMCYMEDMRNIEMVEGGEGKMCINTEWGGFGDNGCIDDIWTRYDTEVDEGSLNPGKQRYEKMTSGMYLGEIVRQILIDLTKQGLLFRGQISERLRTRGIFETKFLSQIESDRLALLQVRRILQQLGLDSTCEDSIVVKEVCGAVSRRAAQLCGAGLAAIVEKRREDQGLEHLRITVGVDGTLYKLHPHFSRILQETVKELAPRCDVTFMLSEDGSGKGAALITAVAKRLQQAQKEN
As to `C=CCN(Cc1nc(-c2cc(OC)c3c(c2)OCO3)oc1C)C1CCS(=O)(=O)C1` (stereo not drawn), the inhibition (usually the relative decrease from the control value, in per cent) is -3.24%.

With `Cc1ccc(Nc2nnc(SC(C)C(=O)NC3CC3)s2)cc1` (stereo not drawn), the inhibition was -5.42%.

Regarding `COc1ccc(NC(=O)CCC(=O)Nc2cc(OC)c(NC(=O)c3ccco3)cc2OC)c(OC)c1`, the inhibition was 1.97%.

As for `Cc1nn(C)c(C)c1NS(=O)(=O)c1ccc(OC(F)(F)F)cc1`, the inhibition was -3.33%.

As for `CCOC(=O)c1ccc(NC(=O)c2nc[nH]c2C(=O)N[C@@H](CCCCNC(=O)OC(C)(C)C)C(=O)OC(C)(C)C)cc1`, the inhibition was 3.03%.

On to `O=C1C(Cl)=C(Oc2ccccc2)C(=O)c2ccccc21`, for which the inhibition is 65.2% (active).

Take `CCn1cc(C(=O)N2CCN(Cc3ccc4c(c3)OCO4)CC2)c2cc(OC)c(OC)cc2c1=O`: the inhibition was -2.84%.

With `COc1cc(Cl)c(C)cc1NC(=O)CSc1nnc(CN2CCCC2)o1`, the inhibition is -4.86%.

Take `O=[N+]([O-])c1ccc(N2CCN(c3ccc(F)cc3)CC2)cn1`: the inhibition is 3.5%.

As to `O=C1COc2ccc(S(=O)(=O)Nc3ccc(OC(F)(F)F)cc3)cc2N1`, the inhibition was 2.53%.

As for `COCc1c(C(=O)N/N=C\c2cccnc2)nnn1-c1nonc1N`, the inhibition was -3.41%.

`CCCCn1c(N)c(N(CCOC)C(=O)COc2c(C)cccc2C)c(=O)[nH]c1=O`: the inhibition is -3.46%.

On to `CCOc1ccc(N2C(=O)CN(c3cccc4ccccc34)C2=S)cc1`, for which the inhibition was -10.4%.

Regarding `CC(=O)N(C1=C(Cl)C(=O)c2ccccc2C1=O)c1ccc(C(=O)O)cc1`, the inhibition was 52.2% (active).

Regarding `CC(C)N(Cc1nnc(-c2ccccc2Br)o1)C(=O)c1cc(Cl)nc2ccccc12`, the inhibition was 0.82%.

Regarding `O=C(O)c1ccc(NS(=O)(=O)c2ccc3c(c2)C(=O)c2cc(S(=O)(=O)Nc4ccc(C(=O)O)cc4)ccc2-3)cc1`, the inhibition was 2.22%.

With `COCCN(C(=O)CSCc1ccc(C)cc1)c1c(N)n(CC(C)C)c(=O)[nH]c1=O`, the inhibition is -4.58%.

Consider `CCCN(CC(=O)Nc1ccccc1C)C(=O)c1ccc(OCC(=O)N2CCOCC2)c(OCC)c1`, for which the inhibition is -2.45%.

In the case of `COC(=O)c1c(C)c(C)nc(N)c1C#N`, the inhibition was 3.54%.

Take `COc1ccc2c(c1)c(=Cc1ccc(N(C)C)cc1)c1cc(-c3ccccc3)[n+](C)n12`: the inhibition is 43.2% (active).

In the case of `O=C(CNC(=O)c1cc(=O)[nH]c2ccccc12)Nc1ccc(F)c(F)c1`, the inhibition is -8.3%.

With `COc1ccc(C(=O)COC(=O)Cn2cnc3c2c(=O)n(C)c(=O)n3C)c(OC)c1`, the inhibition is -0.76%.

`O=c1oc2ccccc2c(=O)c2ccccc12`: the inhibition was -8.91%.

In the case of `COc1ccc(O)c(C(=O)c2cnc3onc(C(C)C)c3c2)c1`, the inhibition was -4.62%.

On to `C#CCOCCOCCOCCNc1nc(N2CCN(C(=O)C([C@@H](C)CC)n3cc(C(N)COC(=O)C(F)(F)F)nn3)CC2)nc(N2CCN(C(=O)[C@H](Cc3ccc(O)cc3)n3cc(C(N)[C@H](C)CC)nn3)CC2)n1` (stereo partly drawn), for which the inhibition is 1.5%.

Consider `O=C1N[C@@H](Cc2ccccc2)C(=O)N2[C@H]1C[C@]1(Br)c3ccccc3N(S(=O)(=O)c3ccccc3)[C@H]21`, for which the inhibition was 8.21%.

`CCOC(=O)/C(=C\c1ccc([N+](=O)[O-])cc1)C(=O)c1cc(C(C)=O)c(Nc2ccccc2)s1`: the inhibition is 33.5%.

On to `O=Cc1cn(-c2ccccc2)nc1-c1ccccn1`, for which the inhibition was -7.78%.

Regarding `COC(=O)c1cc(OC)ccc1-c1ccc(OC)cc1`, the inhibition is 6.2%.

In the case of `Cc1ccc(CNC(=O)CCS(=O)(=O)c2ccc3c(c2)CC(C)N3C(=O)C2CC2)o1` (stereo not drawn), the inhibition is -0.82%.

Take `CCCc1nc2oc3c(=O)[nH]cnc3c2c2c1COC(C)(C)C2`: the inhibition is 27.4%.

Regarding `CCC(C)CN1CCC(CO)(Cc2ccccc2Cl)CC1` (stereo not drawn), the inhibition was -10.2%.

On to `S=C(Nc1cccc(Br)c1)N1CCn2cccc2C1c1cccnc1` (stereo not drawn), for which the inhibition is 4.07%.

For `NS(=O)(=O)c1ccc(CCNC(=O)c2nc(CS(=O)(=O)c3ccc(Cl)cc3)no2)cc1`, the inhibition is 4.98%.

With `CCCCN1C(=O)CCC(C(=O)O)C1c1ccc(OC)cc1` (stereo not drawn), the inhibition was 7.8%.

`CCc1cc(CNC(=O)CC2C(=O)NCCN2CC2CCCCC2)on1` (stereo not drawn): the inhibition was -15.1%.

For the compound `Cc1ccc(CN2CCNC(=O)C2CC(=O)NCc2csc(C(C)C)n2)cc1` (stereo not drawn), the inhibition is -3.03%.

Take `COc1cc(OC)c(C(=O)NCc2ccc3c(c2)OCO3)cc1OC`: the inhibition was -0.69%.

As to `O=C(Nc1ccc(S(=O)(=O)Nc2ncccn2)cc1)c1cncc(Br)c1`, the inhibition was -5.17%.

For the compound `Cn1c2ccccc2c2cc(/C=C(\NC(=O)c3ccccc3)C(=O)NCC(=O)O)ccc21`, the inhibition is -5.19%.

In the case of `CCOC(=O)C(C)n1cnc2scc(-c3ccc(C)c(C)c3)c2c1=O` (stereo not drawn), the inhibition is -0.93%.

Regarding `Cc1nn(C)cc1S(=O)(=O)N1CCN(c2ccc(F)cc2)CC1`, the inhibition is -0.86%.

Turning to `CC[C@@]1(C(=O)OC)N[C@H](CN(C)C(C)=O)[C@@H]2C(=O)N(C)C(=O)[C@@H]21`, the inhibition is -5.2%.

As for `CCC(=C/c1sc2ccc3ccccc3c2[n+]1C)/C=C1\Sc2ccc3ccccc3c2N1C`, the inhibition is 45% (active).

Consider `C/C=C/c1ccc(OCC(=O)NNC(=O)CN(C)S(=O)(=O)c2ccc(C)cc2)c(OC)c1`, for which the inhibition is 0.23%.

As to `CC1(C)CC(=O)C=C(c2ccc3ncccc3c2)C1`, the inhibition was 11.6%.

As to `O=C(/C=C/c1cccc(C(F)(F)F)c1)N1CCN(c2ccccn2)CC1`, the inhibition is 3.47%.

Consider `CCN(Cc1ccccc1)S(=O)(=O)c1cc2c3c(c1)CCN3C(=O)CC2`, for which the inhibition was 4.66%.

With `O=C(C1CCN(S(=O)(=O)c2cnc[nH]2)CC1)N1CCN(Cc2ccc3c(c2)OCO3)CC1`, the inhibition was 0.71%.

As to `O=C(CSc1ccc(-c2ccco2)nn1)NCc1ccc2c(c1)OCO2`, the inhibition is -3.81%.

Regarding `COc1cc(NC(=O)C2=C(C)OCCS2)c(Cl)cc1C(=O)NCCN1CCN(C)CC1`, the inhibition was -3.87%.

In the case of `COc1ccc(-c2csc3ncnc(Oc4ccc5c(C)cc(=O)oc5c4)c23)cc1`, the inhibition was 6.07%.

As to `COc1ccccc1N(C(=O)Cn1nnc2ccccc21)C(C(=O)NCc1ccco1)c1ccc(C)o1` (stereo not drawn), the inhibition is -6.23%.

For `CC12CN(NC(=O)c3ccc(Cl)cc3)C3(C#N)CC1CCC23C` (stereo not drawn), the inhibition was -3.27%.

For the compound `COc1ccc(N2CCN(C(=O)C3CCN(C(=O)c4ccccc4Cl)CC3)CC2)cc1`, the inhibition was -1.69%.

On to `CC1CCN(S(=O)(=O)c2ccc(S(=O)(=O)NCc3cccnc3)cc2)CC1`, for which the inhibition was -6.19%.

Regarding `O=C(COC(=O)Cn1cnc2ccccc2c1=O)NCc1ccccc1Cl`, the inhibition is -10.3%.

On to `COc1ccc(CNC(=O)CCN2C(=O)c3ccccc3C2=O)cc1`, for which the inhibition was 0.43%.
